Measured values: ChEMBL document CHEMBL1154686, “Pyrazoline bearing benzimidazoles: search for anticancer agent” (2010)

Columns and labels:
Type in all cases: functional
[1] = tested on: K562; test: Growth inhibition of human K562 cells after 48 hrs by SRB assay; conditions: K562, 48 h
Outline: (§1)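 Suspension leukemia lines were run in the NCI-60 SRB format. Cells were plated at 5,000–40,000 cells/well and pre-incubated 24 h at 37 °C, 5% CO₂, with time-zero plates fixed at drug addition. Drug exposure in DMSO-derived dilutions lasted 48 h. Settled cells were fixed with 80% TCA (final 16%), stained with 0.4% SRB, solubilized in 10 mM trizma base, and read at 515 nm. Percent growth was taken relative to the time-zero and control readings.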

[2] = tested on: MOLT-4; test: Growth inhibition of human MOLT4 cells after 48 hrs by SRB assay; conditions: MOLT-4, 48 h; outline: as §1
[3] = tested on: RPMI-8226; test: Growth inhibition of human RPMI8226 cells after 48 hrs by SRB assay; conditions: RPMI-8226, 48 h; outline: as §1
[4] = tested on: SR; test: Growth inhibition of human SR cells after 48 hrs by SRB assay
Outline: (§2)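 NCI 60-cell panel, five-dose format: cells plated at 5,000–40,000/well by doubling time, preincubated 24 h at 37 °C, 5% CO2; time-zero plates TCA-fixed. Compound dissolved in DMSO, five concentrations (0.01, 0.1, 1, 10, 100 µM) plus control, 48 h. Cells fixed with cold TCA, stained with 0.4% SRB in 1% acetic acid, bound dye solubilized in 10 mM trizma base, absorbance at 515 nm. GI50 taken from [(Ti–Tz)/(C–Tz)]×100 = 50.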

[5] = tested on: NCI-H226; test: Growth inhibition of human NCI-H226 cells after 48 hrs by SRB assay; conditions: NCI-H226, 48 h
Outline: (§3)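 NCI-60 panel protocol with adherent lines. Cells were seeded at 5,000–40,000 cells/well, depending on doubling time, and pre-incubated 24 h at 37 °C, 5% CO₂. Time-zero plates were TCA-fixed at drug addition. Drugs were dissolved in DMSO and exposed for 48 h. Cells were fixed with cold TCA (final 10%) for 60 min at 4 °C, stained with 0.4% SRB in 1% acetic acid for 10 min, solubilized with 10 mM trizma base, and read at A515.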

[6] = tested on: NCI-H23; test: Growth inhibition of human NCI-H23 cells after 48 hrs by SRB assay; conditions: NCI-H23, 48 h; outline: as §3
[7] = tested on: NCI-H322M; test: Growth inhibition of human NCI-H322M cells after 48 hrs by SRB assay; outline: as §3
[8] = tested on: NCI-H460; test: Growth inhibition of human NCI-H460 cells after 48 hrs by SRB assay; conditions: NCI-H460, 48 h; outline: as §3
[9] = tested on: HCT-116; test: Growth inhibition of human HCT116 cells after 48 hrs by SRB assay; conditions: HCT-116, 48 h; outline: as §3
[10] = tested on: KM12; test: Growth inhibition of human KM12 cells after 48 hrs by SRB assay; conditions: KM12, 48 h; outline: as §3
[11] = tested on: SW-620; test: Growth inhibition of human SW620 cells after 48 hrs by SRB assay; conditions: SW-620, 48 h; outline: as §2
[12] = tested on: SF-268; test: Growth inhibition of human SF268 cells after 48 hrs by SRB assay; conditions: SF-268, 48 h; outline: as §3
[13] = tested on: SNB-75; test: Growth inhibition of human SNB75 cells after 48 hrs by SRB assay; conditions: SNB-75, 48 h; outline: as §3
[14] = tested on: LOX IMVI; test: Growth inhibition of human LOXIMVI cells after 48 hrs by SRB assay; outline: as §3
[15] = tested on: MDA-MB-435; test: Growth inhibition of human MDA-MB-435 cells after 48 hrs by SRB assay; conditions: MDA-MB-435, 48 h; outline: as §3
[16] = tested on: SK-MEL-28; test: Growth inhibition of human SK-MEL-28 cells after 48 hrs by SRB assay; conditions: SK-MEL-28, 48 h; outline: as §3
[17] = tested on: SK-MEL-5; test: Growth inhibition of human SK-MEL-5 cells after 48 hrs by SRB assay; conditions: SK-MEL-5, 48 h; outline: as §3
[18] = tested on: IGROV-1; test: Growth inhibition of human IGROV1 cells after 48 hrs by SRB assay; conditions: IGROV-1, 48 h; outline: as §3
[19] = tested on: OVCAR-3; test: Growth inhibition of human OVCAR-3 cells after 48 hrs by SRB assay; conditions: OVCAR-3, 48 h; outline: as §3
[20] = tested on: OVCAR-4; test: Growth inhibition of human OVCAR4 cells after 48 hrs by SRB assay; conditions: OVCAR-4, 48 h; outline: as §3
[21] = tested on: A498; test: Growth inhibition of human A498 cells after 48 hrs by SRB assay; conditions: A498, 48 h; outline: as §3
[22] = tested on: CAKI-1; test: Growth inhibition of human Caki1 cells after 48 hrs by SRB assay; conditions: CAKI-1, 48 h; outline: as §3
[23] = tested on: RXF 393; test: Growth inhibition of human […] cells after 48 hrs by SRB assay; conditions: RXF 393, 48 h; outline: as §3
[24] = tested on: MCF7; test: Growth inhibition of human MCF7 cells after 48 hrs by SRB assay; conditions: MCF7, 48 h; outline: as §3
[25] = tested on: T47D; test: Growth inhibition of human T47D cells after 48 hrs by SRB assay; outline: as §2
[26] = tested on: MDA-MB-468; test: Growth inhibition of human MDA-MB-468 cells after 48 hrs by SRB assay; conditions: MDA-MB-468, 48 h; outline: as §3
[27] = read-out: LC50 (the source's name)

COc1ccc(C2CC(c3nc4ccccc4[nH]3)=NN2c2ccccc2)cc1OC (stereo not drawn)
GI50 [1]: > 100 µM | TGI [1]: > 100 µM | CC50 [1, 27]: > 100 µM | GI50 [2]: 17.9 µM | TGI [2]: > 100 µM | CC50 [2, 27]: > 100 µM | GI50 [3]: 2.76 µM | TGI [3]: 10.3 µM | CC50 [3, 27]: 76.6 µM | GI50 [4]: > 100 µM | TGI [4]: > 100 µM | CC50 [4, 27]: > 100 µM | GI50 [5]: 15.3 µM | TGI [5]: > 100 µM | CC50 [5, 27]: > 100 µM | GI50 [6]: 16 µM | TGI [6]: > 100 µM | CC50 [6, 27]: > 100 µM | GI50 [7]: 21.3 µM | TGI [7]: > 100 µM | CC50 [7, 27]: > 100 µM | GI50 [8]: 13.6 µM | TGI [8]: 40 µM | CC50 [8, 27]: > 100 µM | GI50 [9]: 3.94 µM | TGI [9]: 16.5 µM | CC50 [9, 27]: 49.8 µM | GI50 [10]: 5.14 µM | TGI [10]: 19.5 µM | CC50 [10, 27]: 52.2 µM | GI50 [11]: 6.45 µM | TGI [11]: 23.3 µM | CC50 [11, 27]: 65.7 µM | GI50 [12]: 21.3 µM | TGI [12]: > 100 µM | CC50 [12, 27]: > 100 µM | GI50 [13]: 11 µM | TGI [13]: 47.4 µM | CC50 [13, 27]: > 100 µM | GI50 [14]: 5.1 µM | TGI [14]: 21.7 µM | CC50 [14, 27]: 62.9 µM | GI50 [15]: 4.15 µM | TGI [15]: > 100 µM | CC50 [15, 27]: > 100 µM | GI50 [16]: 13.1 µM | TGI [16]: 39 µM | CC50 [16, 27]: > 100 µM | GI50 [17]: 2.62 µM | TGI [17]: 15.1 µM | CC50 [17, 27]: 67.6 µM | GI50 [18]: 0.92 µM | TGI [18]: 19.1 µM | CC50 [18, 27]: > 100 µM | GI50 [19]: 4.17 µM | TGI [19]: 18.9 µM | CC50 [19, 27]: 62.2 µM | GI50 [20]: 9.31 µM | TGI [20]: > 100 µM | CC50 [20, 27]: > 100 µM | GI50 [21]: 5.14 µM | TGI [21]: 58.1 µM | CC50 [21, 27]: > 100 µM | GI50 [22]: 3.6 µM | TGI [22]: 24.7 µM | CC50 [22, 27]: > 100 µM | GI50 [23]: 13.4 µM | TGI [23]: 36.1 µM | CC50 [23, 27]: 97 µM | GI50 [24]: 2.41 µM | TGI [24]: 15.3 µM | CC50 [24, 27]: 54.2 µM | GI50 [25]: 3.09 µM | TGI [25]: 51.1 µM | CC50 [25, 27]: > 100 µM | GI50 [26]: 5.25 µM | TGI [26]: 21.2 µM | CC50 [26, 27]: 64.9 µM
